# ChEMBL document CHEMBL1126283, “Thromboxane receptor antagonism combined with thromboxane synthase inhibition. 4. 8-[[(4-Chlorophenyl)sulfonyl]amino]-4-(3-(3-pyridinyl) propyl)octanoic acid and analogs” (J Med Chem, 1992)
# Experiments:
# Thromboxane-A synthase = target: T1, Thromboxane-A synthase (Homo sapiens, UniProt P24557); assay: In vitro inhibition of Thromboxane A2 synthase
# T1 sequence (P24557 whole entry): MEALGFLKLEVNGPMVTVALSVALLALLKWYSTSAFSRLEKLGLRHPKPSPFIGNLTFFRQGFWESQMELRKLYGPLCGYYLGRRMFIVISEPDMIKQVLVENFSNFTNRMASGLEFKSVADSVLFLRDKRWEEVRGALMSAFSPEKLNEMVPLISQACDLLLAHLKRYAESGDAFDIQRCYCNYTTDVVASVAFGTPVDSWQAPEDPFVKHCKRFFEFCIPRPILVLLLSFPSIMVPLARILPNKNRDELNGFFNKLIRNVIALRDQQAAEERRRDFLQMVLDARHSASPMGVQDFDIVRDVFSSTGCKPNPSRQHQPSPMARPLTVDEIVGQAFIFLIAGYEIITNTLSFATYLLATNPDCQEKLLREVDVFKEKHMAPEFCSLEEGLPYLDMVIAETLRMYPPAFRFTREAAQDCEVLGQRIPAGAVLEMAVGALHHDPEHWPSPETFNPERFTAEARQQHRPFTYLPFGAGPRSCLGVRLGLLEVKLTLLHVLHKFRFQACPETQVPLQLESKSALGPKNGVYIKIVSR
# Homo sapiens [1] = organism: Homo sapiens; assay: In vitro inhibition of U 46619 induced aggregation of washed platelets
# How it was run: (§1)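 Antagonism of aggregation induced by the PGH2/TxA2 mimetic U 46619, run in human washed platelets (WP) and in platelet-rich plasma (PRP); IC50 reported. Values come from one or two determinations.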
# Homo sapiens [2] = organism: Homo sapiens; assay: Evaluated in vitro for the inhibition of U 46619 induced aggregation of platelet-rich plasma; how it was run: as §1
# Cavia porcellus [3] = organism: Cavia porcellus; assay: Inhibition of bronchoconstriction in guinea pigs; format: functional; conditions: Lung
# How it was run: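 Guinea pigs with cannulated trachea, ventilated at 40 strokes/min, given succinylcholine (1.0 mg/kg). Arachidonic acid priming dose 0.25 mg/kg iv, then 0.5 mg/kg iv. Test compound was then given as an iv bolus, with a 0.5 mg/kg AA challenge 5 min later. Peak insufflation pressure expressed as % of control. Five doses (0.1-1000 µg/kg), 6-8 animals per dose, ED50 derived.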
# Cavia porcellus [4] = assay: Ex vivo inhibition of U-46,619-induced aggregation of guinea pig platelets after peroral administration of 10 mg/kg dose at 1 hr time; format: functional; conditions: route oral
# How it was run: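 Fasted (12-16 h) male Hartley guinea pigs (350-400 g), 3-6 per group, dosed orally in a 3% fortified cornstarch suspension vehicle. At 1 h (or 6 h), animals under methoxyflurane anaesthesia were bled by cardiac puncture into citrate (0.0129 M final). PRP (500g, 7 min) was stirred 1 min at 37 °C, then U 46619 added. Result reported as EC50 drug-treated / EC50 vehicle.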
# Canis familiaris = organism: Canis familiaris; assay: Evaluated for contraction of dog saphenous vein; format: functional, organism-based; conditions: Canis lupus familiaris, read-out: pA2 (converted)
# How it was run: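 Dog saphenous vein rings contracted with U 46619; antagonism expressed as pA2. Number of determinations = 1, with more than 12 rings per determination and a single drug concentration applied to each ring.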
# Cavia porcellus [5] = assay: Ex vivo inhibition of U-46,619-induced aggregation of guinea pig platelets after peroral administration of 10 mg/kg dose at 6 hr time; format: functional; conditions: route oral
# How it was run: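 Male Hartley guinea pigs (350-400 g), fasted 12-16 h, dosed orally in 3% fortified cornstarch suspension vehicle; groups of three to six. At 6 h, cardiac-puncture blood drawn under methoxyflurane into citrate (0.0129 M final). PRP obtained at 500g, 7 min. PRP preincubated 1 min at 37 °C with stirring, then U 46619 added. Aggregation ratio = EC50 drug-treated/EC50 vehicle-treated.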
# Homo sapiens [6] = organism: Homo sapiens; assay: In vitro inhibition of U 46619 induced aggregation of washed platelets(WP); how it was run: as §1
SMILES,IC50 (Thromboxane-A synthase),IC50 (Homo sapiens [1]),IC50 (Homo sapiens [2]),IC50 (Homo sapiens [6]),ED50 (Cavia porcellus [3]),Concentration ratio (Cavia porcellus [4]),Kb (Canis familiaris),Concentration ratio (Cavia porcellus [5])
O=S(=O)(NCCCCC(CCCO)CCCc1cccnc1)c1ccc(Cl)cc1 (centres undefined),70 nM,2360 nM,,,,,,
O=C(O)CCC(CCCCNS(=O)(=O)c1ccc(C(F)(F)F)cc1)CCCc1cccnc1 (centres undefined),2 nM,230 nM,610 nM,,,,,
O=C(O)CCC(CCCCNS(=O)(=O)c1ccc2ccccc2c1)CCCc1cccnc1 (centres undefined),1.5 nM,240 nM,2800 nM,,,,,
O=C(O)CSC(CCCCNS(=O)(=O)c1ccc(Cl)cc1)CCCc1cccnc1 (centres undefined),2 nM,6 nM,400 nM,,7.42 µg/kg,33,0.269 nM,
O=C(O)CCC(C/C=C/c1cccnc1)CCCCNS(=O)(=O)c1ccc(Cl)cc1 (centres undefined),7 nM,27 nM,1190 nM,,,,0.603 nM,
COc1ccc(S(=O)(=O)NCCCCC(CCCc2cccnc2)CCC(=O)O)cc1 (centres undefined),3 nM,220 nM,1340 nM,,,,,
O=C(O)CCCCO/N=C(/c1cccnc1)c1cccc(C(F)(F)F)c1 [RIDOGREL],,,,,48.3 µg/kg,5.6,,
O=C(O)/C=C/C(CCCCNS(=O)(=O)c1ccc(Cl)cc1)CCCc1cccnc1 (centres undefined),10 nM,70 nM,770 nM,,,,,
[N-]=[N+]=Nc1ccc(S(=O)(=O)NCCCCC(CCCc2cccnc2)CCC(=O)O)cc1 (centres undefined),4 nM,35 nM,2000 nM,,,,,
O=C(O)C(=O)NC(CCCCNS(=O)(=O)c1ccc(Cl)cc1)CCCc1cccnc1 (centres undefined),150 nM,590 nM,11300 nM,,,,1.86 nM,
O=S(=O)(NCCCCC(CCCc1cccnc1)CCC1N=NN=N1)c1ccc(Cl)cc1 (centres undefined),5 nM,22 nM,910 nM,,,10,0.468 nM,
O=C(O)COC(CCCCNS(=O)(=O)c1ccc(Cl)cc1)CCCc1cccnc1 (centres undefined),18 nM,15 nM,1600 nM,,,2.6,,
CCOC(=O)CCC(CCCCNS(=O)(=O)c1ccc(Cl)cc1)CCCc1cccnc1 (centres undefined),,,,,,3,,
CC(C)(CC(CCCCNS(=O)(=O)c1ccc(Cl)cc1)CCCc1cccnc1)C(=O)O (centres undefined),20 nM,18 nM,3700 nM,,,8.7,1 nM,
CS(=O)(=O)c1ccc(S(=O)(=O)NCCCCC(CCCc2cccnc2)CCC(=O)O)cc1 (centres undefined),4 nM,> 10000 nM,,,,,,
O=C(O)C(CCCCNS(=O)(=O)c1ccc(Cl)cc1)CCCc1cccnc1 (centres undefined),90 nM,,,9.3 µM,,,,
CC(CC(CCCCNS(=O)(=O)c1ccc(Cl)cc1)CCCc1cccnc1)C(=O)O (centres undefined),3 nM,53 nM,2900 nM,,,9,1.48 nM,

# Now from value to molecule, other results behind:
IC50 (Thromboxane-A synthase),IC50 (Homo sapiens [1]),IC50 (Homo sapiens [2]),IC50 (Homo sapiens [6]),SMILES,ED50 (Cavia porcellus [3]),Concentration ratio (Cavia porcellus [4]),Kb (Canis familiaris),Concentration ratio (Cavia porcellus [5])
20 nM,,,,O=C(O)CCC(CCCCNS(=O)(=O)c1ccc(Cl)cc1)CCCc1cccnc1 (centres undefined),5.75 µg/kg,27.3,,11.8
7 nM,200 nM,,,O=C(O)CC(CCCCNS(=O)(=O)c1ccc(Cl)cc1)CCCc1cccnc1 (centres undefined),,,3.72 nM,
60 nM,> 10000 nM,,,NC(=O)CCC(CCCCNS(=O)(=O)c1ccc(Cl)cc1)CCCc1cccnc1 (centres undefined),,,,
1 nM,6 nM,4860 nM,,Cc1ccncc1CCCC(CCCCNS(=O)(=O)c1ccc(Cl)cc1)CCC(=O)O (centres undefined),,,,
1 nM,58 nM,15200 nM,,Cc1ccc(S(=O)(=O)NCCCCC(CCCc2cccnc2)CCC(=O)O)cc1 (centres undefined),,,1.55 nM,
40 nM,1520 nM,,,O=C(O)CCC(CCCCNS(=O)(=O)c1ccc(Cl)cc1)CCn1ccnc1 (centres undefined),,,34.7 nM,
3 nM,980 nM,3700 nM,,O=C(O)CCC(CCCCNS(=O)(=O)c1ccc(Cl)cc1)CCCn1ccnc1 (centres undefined),,,5.5 nM,
3 nM,13 nM,280 nM,,O=C(O)CCC(CCCCNS(=O)(=O)c1ccc(Cl)cc1)CCOc1cccnc1 (centres undefined),5.2 µg/kg,>100,0.398 nM,>100
1 nM,108 nM,> 30000 nM,,O=C(O)CCC(CCCCNS(=O)(=O)c1ccc(F)cc1)CCCc1cccnc1 (centres undefined),,,,
3 nM,500 nM,8700 nM,,O=C(O)CCC(CCCCNS(=O)(=O)c1ccc(Cl)cc1)CCCc1ccc[n+]([O-])c1 (centres undefined),,,7.41 nM,
